From ChEMBL document CHEMBL3785020, “Discovery of novel sesquistilbene indanone analogues as potent anti-inflammatory agents” (Eur J Med Chem, 2016)
≈ marks a conversion by molar mass, not a printed value. Calls of active or inactive are those of the source. The calls are words filed in the database; no cut-off is given here.

Key:
RAW264.7 [1] = experiment: Antiinflammatory activity against LPS-induced mouse RAW264.7 cells assessed as inhibition of NO production at 50 uM preincubated for 4 hrs followed by LPS stimulation for 24 hrs by Griess reaction; assay type: functional
In short: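 RAW264.7 cells in DMEM with 5% FBS at 37 °C and 5% CO2 were pretreated at 50 µM for 4 h, then stimulated with or without LPS (1 µg/mL) for 24 h. Nitrite in the supernatant was measured by Griess reagent at 540 nm against a NaNO2 standard curve. At least three independent experiments, each in duplicate; means ± SEM.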

RAW264.7 [2] = experiment: Cytotoxicity against mouse RAW264.7 cells assessed as cell viability up to 50 uM by MTT assay; assay type: cell-based
In short: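 MTT assay after 12.5-50 µM treatment with LPS stimulation for 24 h. Medium was replaced, then MTT was added to a final 0.5 mg/mL and incubated 4 h at 37 °C. Formazan was dissolved in DMSO and absorbance read at 570 nm. At least three independent experiments in duplicate.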

[3] = (§1) Acute toxicity in ip dosed Kunming mouse after 14 days by Bliss method; assay type: organism-based; conditions: Kunming, in vivo
[4] = Solubility in water at pH 6.8; assay type: physicochemical
[5] = Solubility in water at pH 1.2; assay type: physicochemical
Mus musculus [6] = experiment: Acute toxicity in ip dosed Kunming mouse assessed as mortality after 7 days by Bliss method; assay type: organism-based; conditions: in vivo, 168 h
[7] = Solubility in water at pH 7.4; assay type: physicochemical
Mus musculus [8] = experiment: Acute toxicity in po dosed Kunming mouse after 14 days by Bliss method; conditions: in vivo, 336 h
RAW264.7 [9] = experiment: Antiinflammatory activity against LPS-induced mouse RAW264.7 cells assessed as inhibition of NO production at preincubated for 4 hrs followed by LPS stimulation for 24 hrs by Griess reaction; assay type: functional, cell-based
In short: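 Cells were pretreated for 4 h, then stimulated with LPS (1 µg/mL) for 24 h. Supernatant was mixed with an equal volume of Griess reagent, and nitrite was read at 540 nm against a NaNO2 standard curve. IC50 was obtained by curve fitting.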

[10] = Lipophilicity, logP of the compound; assay type: physicochemical; conditions: octanol/water
RAW264.7 [11] = experiment: Antiinflammatory activity against LPS-induced mouse RAW264.7 cells assessed as downregulation of COX2 expression preincubated for 4 hrs followed by LPS stimulation for 24 hrs by Western blot analysis; assay type: functional, cell-based
In short: (§2)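 Cells serum-starved overnight, pretreated at 12.5-50 µM, then stimulated with LPS 1 µg/mL for 24 h. Whole-cell lysates were made in RIPA buffer with protease and phosphatase inhibitors, and 30 µg protein was loaded. Blots used iNOS (1:500) or COX-2 (1:10000) antibodies with HRP secondary and ECL detection. Signals were normalised to β-actin and expressed as fold of control. At least three independent experiments, each in duplicate.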

[12] = target: MAP kinase p38 (Mus musculus) (UniProt P47811+O08911+Q9WUI1+Q9Z1B7); experiment: Effect of p38 phosphorylation in LPS-induced mouse RAW264.7 cells preincubated with the compound followed by LPS-stimulation for 45 mins by Western blot analysis; assay type: cell-based
[13] = target: Transcription factor p65 (Mus musculus) (UniProt Q04207); experiment: Inhibition of LPS-stimulated NFkappaB p65 nuclear translocation in mouse RAW264.7 cells preincubated with compound followed by LPS-stimulation for 2 hrs by Western blot analysis; assay type: cell-based
Transcription factor p65 (Mus musculus), sequence (Q04207 whole entry): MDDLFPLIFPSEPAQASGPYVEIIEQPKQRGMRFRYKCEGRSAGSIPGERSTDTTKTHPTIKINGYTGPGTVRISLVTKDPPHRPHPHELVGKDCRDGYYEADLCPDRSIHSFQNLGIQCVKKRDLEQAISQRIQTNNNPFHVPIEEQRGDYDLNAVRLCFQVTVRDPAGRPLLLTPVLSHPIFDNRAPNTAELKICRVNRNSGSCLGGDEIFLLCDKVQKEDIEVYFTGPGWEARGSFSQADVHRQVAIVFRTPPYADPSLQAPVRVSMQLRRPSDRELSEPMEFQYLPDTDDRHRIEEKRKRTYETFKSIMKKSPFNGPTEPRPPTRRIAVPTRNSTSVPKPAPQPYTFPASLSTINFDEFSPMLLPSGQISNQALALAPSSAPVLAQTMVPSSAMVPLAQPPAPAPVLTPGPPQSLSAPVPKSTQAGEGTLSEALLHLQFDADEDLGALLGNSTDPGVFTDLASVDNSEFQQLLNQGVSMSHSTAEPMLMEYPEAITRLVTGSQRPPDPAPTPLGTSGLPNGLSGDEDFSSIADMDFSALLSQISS
In short: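 Cells were pretreated at 12.5-50 µM, then stimulated with LPS (1 µg/mL) for 2 h. Nuclear and cytoplasmic fractions were prepared with an extraction kit and blotted for NF-κB p65 (1:1000). β-actin was the cytoplasmic loading control and lamin the nuclear one. At least three independent experiments in duplicate.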

RAW264.7 [14] = experiment: Inhibition of JNK phosphorylation in LPS-induced mouse RAW264.7 cells preincubated with the compound followed by LPS-stimulation for 45 mins by Western blot analysis; assay type: cell-based
RAW264.7 [15] = experiment: Downregulation of TLR4 expression in LPS-induced mouse RAW264.7 cells preincubated with compound followed by LPS-stimulation for 45 mins by Western blot analysis; assay type: functional, cell-based
RAW264.7 [16] = experiment: Effect of ERK phosphorylation in LPS-induced mouse RAW264.7 cells preincubated with the compound followed by LPS-stimulation for 45 mins by Western blot analysis; assay type: cell-based
RAW264.7 [17] = experiment: Antiinflammatory activity against LPS-induced mouse RAW264.7 cells assessed as downregulation of iNOS expression preincubated for 4 hrs followed by LPS stimulation for 24 hrs by Western blot analysis; assay type: functional, cell-based; in short: as §2
Mus musculus [18] = experiment: as §1; assay type: organism-based; conditions: in vivo, 336 h

| Structure (SMILES) | inhibition at 50 µM (RAW264.7 [1]) | other results |
| --- | --- | --- |
| COc1cc(OC)cc(C2C(O)c3cc(OC)cc(OC)c3C2c2ccccc2)c1 (configuration not stated) | 76.3% | – |
| COc1ccc([C@@H]2C(=O)c3ccc(OC)cc3[C@H]2c2ccc(F)cc2)cc1 | 85.9% | – |
| COc1cc(OC)cc([C@@H]2C(=O)c3cc(OC)cc(OC)c3[C@H]2c2ccc(C)cc2)c1 | 83.3% | – |
| COc1ccc(C2C(=O)c3ccc(OC)cc3C2c2ccccc2)cc1 (racemic) [listing 1 of 2 here] | 87.6% | Activity (RAW264.7 [2]): Non-toxic; LD50 at 336 h [3]: 275 mg/kg; solubility [4]: 0.0687 mg/mL (≈ 199 µM); solubility [5]: 0.0383 mg/mL (≈ 111 µM); Activity (Mus musculus [6]): Toxic; solubility [7]: 0.0465 mg/mL (≈ 135 µM); Activity (Mus musculus [8]): Dose-dependent effect; IC50 (RAW264.7 [9]; Mus musculus, RAW264.7): 23.2 µM; logP [10]: 1.77 |
| COc1ccc(C2C(=O)c3ccc(OC)cc3C2c2ccccc2)cc1 (racemic) [listing 2 of 2 here] | – | Activity (RAW264.7 [11]): Dose-dependent effect; Activity [12]: inactive; inhibition [13]: Dose-dependent effect; inhibition (RAW264.7 [14]): Dose-dependent effect; Activity (RAW264.7 [15]): Dose-dependent effect; Activity (RAW264.7 [16]): inactive; inhibition (RAW264.7 [9]): Dose-dependent effect; Activity (RAW264.7 [17]): Dose-dependent effect |
| COc1ccc([C@@H]2c3c(OC)cc(OC)cc3C(=O)[C@H]2c2cc(OC)cc(OC)c2)cc1 (relative stereo) | 61% | – |
| COc1cc(OC)cc([C@@H]2C(=O)c3cc(OC)cc(OC)c3[C@H]2c2ccccc2)c1 (relative stereo) | 69.2% | – |
| COc1cc(OC)cc([C@@H]2C(=O)c3cc(OC)cc(OC)c3[C@H]2c2ccc(F)cc2)c1 (relative stereo) | 77.3% | – |
| COc1cc(OC)cc([C@@H]2C(=O)c3cc(OC)cc(OC)c3[C@H]2c2ccc(C(F)(F)F)cc2)c1 (relative stereo) | 71.8% | – |
| COc1cc(OC)cc([C@@H]2C(=O)c3cc(OC)cc(OC)c3[C@H]2c2cccc(F)c2)c1 (relative stereo) | 65.7% | – |
| CCOC(=O)[C@@H]1c2c(OC)cc(OC)cc2C(=O)[C@H]1c1cc(OC)cc(OC)c1 (relative stereo) | 64.6% | – |
| COc1cc(OC)cc([C@@H]2C(=O)c3cc(OC)cc(OC)c3[C@H]2c2ccc(OCc3ccccc3)cc2)c1 (relative stereo) | 65.8% | – |
| COc1cc(OC)cc([C@@H]2C(=O)c3cc(OC)cc(OC)c3[C@H]2C2CCCCC2)c1 (relative stereo) | 77.3% | – |
| COc1cc(OC)cc([C@@H]2C(=O)c3cc(OC)cc(OC)c3[C@H]2c2ccc(-c3ccccc3)cc2)c1 (relative stereo) | 73.9% | – |
| COc1ccc([C@@H]2C(=O)c3ccc(OC)cc3[C@H]2c2ccc(C)cc2)cc1 (relative stereo) | 47.4% | – |
| COc1ccc([C@@H]2C(=O)c3ccc(OC)cc3[C@H]2c2ccc(C(F)(F)F)cc2)cc1 (relative stereo) | 80% | – |
| COc1ccc([C@@H]2C(=O)c3ccc(OC)cc3[C@H]2c2cc(OC)cc(OC)c2)cc1 (relative stereo) | 51.6% | – |
| COc1cc(OC)cc([C@@H]2C(=O)c3cc(OC)cc(OC)c3[C@H]2c2ccc3ccccc3c2)c1 (relative stereo) | 47.4% | – |

| Structure (SMILES) | inhibition at 50 µM (RAW264.7 [1]) | other results |
| --- | --- | --- |
| CCOc1ccc([C@@H]2c3cc(OC)ccc3C(=O)[C@H]2c2ccc(OC)cc2)cc1 (relative stereo) | 84.4% | – |
| COc1ccc([C@@H]2C(=O)c3ccc(OC)cc3[C@H]2c2cccc(F)c2)cc1 (relative stereo) | 80% | – |
| COc1ccc([C@@H]2C(=O)c3ccc(OC)cc3[C@H]2C2CCCCC2)cc1 (relative stereo) | 85.7% | – |
| COc1cc(OC)cc([C@@H]2c3c(OC)cc(OC)cc3C(=O)[C@H]2c2cc(OC)cc(OC)c2)c1 (relative stereo) | 59.4% | – |
| CCOc1ccc([C@@H]2c3c(OC)cc(OC)cc3C(=O)[C@H]2c2cc(OC)cc(OC)c2)cc1 (relative stereo) | 80.9% | – |
| COc1ccc([C@@H]2C(=O)c3ccc(OC)cc3[C@H]2c2ccc3ccccc3c2)cc1 (relative stereo) | 58.7% | – |
| COc1cc(OC)cc([C@@H]2C(=O)c3cc(OC)cc(OC)c3[C@H]2Cc2ccccc2)c1 (relative stereo) | 86.9% | – |
| COc1ccc([C@@H]2c3cc(OC)ccc3C(=O)[C@H]2c2ccc(OC)cc2)cc1 (relative stereo) | 79.3% | – |
| COc1ccc([C@@H]2C(=O)c3ccc(OC)cc3[C@H]2c2ccc(OC(F)(F)F)cc2)cc1 (relative stereo) | 76.3% | – |
| COc1cc(OC)cc([C@@H]2C(=O)c3cc(OC)cc(OC)c3[C@H]2c2ccc(OC(F)(F)F)cc2)c1 (relative stereo) | 65.6% | – |
| COc1cc(OC)cc([C@@H]2C(=O)c3cc(OC)cc(OC)c3[C@H]2c2ccc(O)cc2)c1 (relative stereo) | 65.6% | – |
| COc1ccc([C@@H]2C(=O)c3ccc(OC)cc3[C@H]2c2ccc(-c3ccccc3)cc2)cc1 (relative stereo) | 57.5% | – |
| COc1ccc(C2C(=O)c3ccc(OC)cc3C2c2ccccc2)cc1 (single isomer, unassigned; (+)) [listing 1 of 2 here] | – | IC50 (RAW264.7 [9]; raw264.7): 23.5 µM |
| COc1ccc(C2C(=O)c3ccc(OC)cc3C2c2ccccc2)cc1 (single isomer, unassigned; (+)) [listing 2 of 2 here] | – | inhibition (RAW264.7 [9]): Dose-dependent effect |
| COc1ccc(C2C(=O)c3ccc(OC)cc3C2c2ccccc2)cc1 (single isomer, unassigned; (-)) [listing 1 of 2 here] | – | LD50 (Mus musculus [18]): 275 mg/kg; IC50 (RAW264.7 [9]; raw264.7): 23.7 µM |
| COc1ccc(C2C(=O)c3ccc(OC)cc3C2c2ccccc2)cc1 (single isomer, unassigned; (-)) [listing 2 of 2 here] | – | inhibition (RAW264.7 [9]): Dose-dependent effect |
| Oc1ccc(/C=C/c2cc(O)cc(O)c2)cc1 [RESVERATROL] | 35% | – |
